# A selection: hits, their analogues and other compounds. The true share with any hit is near 2.3%.
# ATG4B inhibitor = blocks human ATG4B protease cleavage of LC3 substrate. Q9Y4P1. ATG4B cleavage of LC3-PLA2, NBD-HPC fluorescence, 1 h. inhibition, % at 8.33 µM. 0.51% of 340,000 active. AID 504462; in the data active means inhibition above about 40%
# Target sequence (Q9Y4P1 whole entry, looked up): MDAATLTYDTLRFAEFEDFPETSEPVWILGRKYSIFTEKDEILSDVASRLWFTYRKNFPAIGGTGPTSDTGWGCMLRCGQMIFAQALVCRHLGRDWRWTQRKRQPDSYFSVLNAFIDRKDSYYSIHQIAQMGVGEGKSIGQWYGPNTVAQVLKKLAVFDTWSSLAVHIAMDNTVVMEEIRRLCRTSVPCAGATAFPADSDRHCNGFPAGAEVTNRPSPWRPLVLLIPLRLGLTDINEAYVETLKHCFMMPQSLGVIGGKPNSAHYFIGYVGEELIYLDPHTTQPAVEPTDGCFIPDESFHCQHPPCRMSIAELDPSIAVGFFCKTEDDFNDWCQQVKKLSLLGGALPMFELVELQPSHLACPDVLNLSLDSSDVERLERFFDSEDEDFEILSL
# SKN-1 inh = inhibitors of C. elegans SKN-1 | inhibition, % at 21.8 µM | AID 624304 | 0.49% of 360,000 active | C. elegans VP596 Pgst-4::GFP/RFP ratio, acrylamide-induced, 24 h;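 active means interference check ratio from 0.5 to 1.5 plus GFP to RFP signal ratio inhibition reaching or exceeding a fixed threshold, cut at about 30% in these data, passing the limit was not always enough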
# MPTP inh = blocks calcium-induced mitochondrial swelling; AID 602449; 1.4% of 360,000 active; isolated mouse mitochondria, Ca2+ swelling absorbance, 30 min; inhibition, % at 10 µM;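 active means inhibition of 50% or more, scaled per plate between neutral and stimulator controls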;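 further: 0% = DMSO wells given calcium and 100% = 1 mM EGTA wells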
# MT1-MMP act inh = MT1-MMP (human) activation inhibition | P50281 | HT1080 RFP-PRO-GFP cells, GFP/RFP ratio fluorescence, overnight; percent of plate control window, DMSO zero | GFP/RFP ratio change, % at 20 µM | 0.061% of 360,000 active;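 active means GFP/RFP ratio change of at least 30% with cell ATP level not reduced by more than half and red fluorescence within 50% of control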
#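 Assay system: HT1080 cells carrying an RFP-PRO-GFP reporter | Dosing: Single dose of 20 µM compound, 1% DMSO final | Incubation: Cells overnight before dosing, compound overnight, 37 °C, 5% CO2 | Evaluation: GFP/RFP fluorescence ratio | Control set: DMSO and RFP-L50D-GFP cell wells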
# Rh123 counter = Rhodamine 123 counter-screen of mitochondrial pore hits; shares compounds with MPTP inh; isolated mitochondria, membrane potential, Rhodamine 123 fluorescence; inhibition, % at 10 µM; 78% of 5,000 active; in the data active means inhibition above about 22%;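 further: 0% = DMSO vehicle and 100% = positive control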
# MPTP abs DR = dose response confirmation of mitochondrial permeability transition pore inhibitors. shares compounds with MPTP inh. 58% of 780 active. isolated mitochondria swelling, absorbance. IC50, µM; in the data active means IC50 below about 20 µM
# MPTP counter DR = active in counter-screen for permeability transition pore inhibitors; 49% of 780 active; shares compounds with MPTP inh; isolated mitochondria counterscreen, fluorescence read-out; IC50, µM; in the data active means IC50 below about 80 µM
# Numbers without * were called inactive; i = inactive; . = not tested or not shown; ! = repeats disagree.
SMILES,ATG4B inhibitor,SKN-1 inh,MPTP inh,MT1-MMP act inh,Rh123 counter,others
Cc1nc(NC(C)c2ccccc2)c2oc3ccccc3c2n1 (stereo not drawn),2.6,8.1,64.3*,-6.6,96.1*,
COc1ccc(NC(=O)c2cc([N+](=O)[O-])ccc2O)cc1,1.5,10.4,91.6*,-4.8,94.9*,
COC(=O)Oc1ccc(/C=N/NC(=O)CN(c2ccccc2Br)S(C)(=O)=O)cc1OC,-15.6,6.6,1.3,1.2,.,
COc1ccc(CCNc2nc(C)nc3c2oc2ccccc23)cc1OC,-16.4,-13.7,71.1*,-3.9,91.2*,
CCOc1ccc(OCCSc2nc3ccccc3o2)cc1,5.0,19.1,1.3,0.6,.,
CC(=O)c1c(C)[nH]c(C(=O)Nc2cccc(C(F)(F)F)c2)c1C,-13.3,16.9,70.1*,-1.9,86.4*,
CC(=O)NNC(=S)NC(=O)C(c1ccccc1)c1ccccc1,-5.5,17.9,-0.6,3.5,.,
CCOC(=O)[C@@H]1[C@H]2COc3cc(OC)ccc3[C@H]2N2C(=O)N(c3ccc(C(F)(F)F)cc3)C(=O)[C@]12C,-5.9,-2.9,83.7*,-0.7,89.7*,
Cc1cc(Nc2ccccc2)nc(NCc2ccccc2)n1,6.0,4.7,90.1*,-0.8,91.8*,
Cc1cc(N2CCC(C)CC2)nc(NCc2ccccc2)n1,2.0,8.4,90.9*,-4.6,111.1*,
CC(C)(C)c1ccc(C(=O)NC(=S)N2CCCCCC2)cc1,4.1,1.2,-1.1,4.5,.,
OC(c1cc(C(F)(F)F)nc2c(C(F)(F)F)cccc12)C1CCCCN1 (stereo not drawn),0.6,-7.3,91.9*,-9.9,-22.8,
CC(=O)N1CCN(S(=O)(=O)c2cccc(C(=O)OCc3ccc(C(C)(C)C)cc3)c2)CC1,-9.9,1.1,89.5*,-2.0,90.5*,
O=C(CCS(=O)(=O)Cc1ccc(Cl)cc1)NCCCN1CCN(c2ccccc2F)CC1,-7.6,6.1,57.1*,3.7,-2.9,MPTP abs DR=>100;MPTP counter DR=>80
c1ccc(CNc2nc(NCc3ccccc3)c3ccccc3n2)cc1,11.8,31.9,70.4*,-5.6,108.6*,
O=C(CSc1nc2ccc(Cl)cc2[nH]1)NC1CCCc2ccccc21 (stereo not drawn),24.2,1.4,62.6*,-8.7,62.1*,
CCCNC(=O)C1(O)c2cc(Br)ccc2NC(=O)N1c1ccc(Cl)cc1 (stereo not drawn),0.5,-15.8,-0.4,-4.0,.,
Cc1c(C(C)C)c(=O)n(-c2ccc(S(=O)(=O)NCc3ccccc3)cc2)n1C,-1.9,7.3,96.0*,6.1,82.6*,
CCN(CC)CC#CCC(C)(c1ccccc1)c1ccccc1,-0.9,10.6,58.8*,-7.0,6.3,MPTP abs DR=i;MPTP counter DR=28.2*
Cc1ccc(S(=O)(=O)Nc2ccccc2-c2ccccc2NS(=O)(=O)c2ccc(C)cc2)cc1,12.6,-5.1,23.5,1.3,.,
O=C(Nc1cccc([N+](=O)[O-])c1)c1cc2ccccc2cc1O,5.6,3.7,96.1*,.,59.6*,
O=C(Nc1ccncc1)c1ccc2c(c1)C(=O)N(C1CCCCC1)C2=O,-9.8,11.4,91.3*,-5.3,96.6*,
N#C/C(=C/c1ccc(Sc2nc3ccccc3[nH]2)o1)c1ccccc1F,12.4,-6.5,95.6*,-4.5,83.4*,
CCCCCCCCCCCCCCCC(O)C(N)CO (stereo not drawn),-7.8,-1.6,80.1*,-1.6,-7.3,
CC(=O)Oc1ccc(C2=Cc3ccc(OC(C)=O)cc3OC2C)cc1 (stereo not drawn),-2.7,-7.1,0.4,-2.7,.,
SMILES,ATG4B inhibitor,SKN-1 inh,MPTP inh,MT1-MMP act inh,Rh123 counter,others
O=C(CSc1nc2ccccc2c(=O)n1-c1ccccc1)c1cccc([N+](=O)[O-])c1,-2.8,-8.9,3.3,-1.6,.,
CC(C)C[C@H]1CNC(=O)C(=O)N1CC1CCN(CC2CCC(C(C)(C)C)CC2)CC1 (stereo partly drawn),.,-13.6,0.3,1.6,.,
Cc1nc2ccc(NC(=O)c3cccnc3)cc2s1,-2.9,13.6,4.3,-1.1,.,
Cc1ccc(Nc2nc(N)c([N+](=O)[O-])c(N3CCCC(C)C3)n2)cc1C (stereo not drawn),10.2,6.8,55.0*,-2.4,-8.6,MPTP abs DR=i;MPTP counter DR=69.8*
O=C(N/N=C/c1ccccc1O)c1ccc2c(c1)OCO2,0.3,0.9,-0.3,-3.9,.,
COc1ccc(C2CCc3cc4c(cc3C2=NO)OCO4)cc1OC (stereo not drawn),.,-6.3,4.8,3.0,.,
O=C(CSc1nc2ccccc2o1)Nc1ccc(N2CCOCC2)c(Cl)c1,1.5,12.5,96.7*,0.9,93.4*,
COc1ccc(-c2[nH]nc3nc(N4CCN(C(=O)c5ccoc5)CC4)cc(C(F)(F)F)c23)cc1,.,-2.5,-1.4,-3.8,.,
Cc1cccc(NC(=O)NCCc2ccc(Cl)cc2)c1,5.6,-2.5,5.9,3.4,.,
Cc1ccccc1Cn1cc(NC(=O)c2nn(C)cc2Cl)cn1,4.1,14.0,-4.2,1.7,.,
CCCCC(=O)Nc1cccc(-c2csc(-c3ccccc3)n2)c1,13.9,0.6,57.2*,2.6,58.0*,
CN(C)CCOc1ccc(-c2c(-c3ccccc3)sc3ccccc23)cc1,2.8,-0.9,103.8*,-4.9,-17.0,
O=C(Nc1nnc(C2CC2)s1)c1ccc(Cl)c(S(=O)(=O)N2CCc3ccccc3C2)c1,37.1,15.9,50.8*,-2.4,59.5*,
Nc1ccc2c(c1)C(=O)c1ccc(N)cc1-2,-12.4,17.8,1.4,9.4,.,
C#CCCOC(=O)N1C2=NC(C(=O)OC)=C(C(=O)OC)[C@@H]3Nc4ccccc4[C@]23C[C@H]1C(=O)OC,0.5,-17.3,0.8,0.1,.,
Cc1csc(NC(=O)c2cccc([N+](=O)[O-])c2C(=O)O)n1,-4.9,-6.4,-0.5,1.6,.,
O=C(Nc1ccc(Cl)c([N+](=O)[O-])c1)C(Sc1ccccc1)c1ccccc1 (stereo not drawn),7.1,1.4,105.2*,-23.4,80.3*,
Cc1cc(N/N=C/c2ccc(N(C)C)cc2)nc(NCc2ccccc2)n1,-3.1,13.2,59.6*,-6.2,55.8*,
CCc1ccc(S(=O)(=O)NCCc2csc(-c3ccccc3)n2)s1,-1.0,8.5,69.1*,-3.4,80.8*,
Cc1cc(Oc2ccccc2)nc(SCC(=O)Nc2ccc(Cl)c(Cl)c2)n1,-2.8,-1.4,73.1*,-6.7,72.4*,
CCCCC(NC(=O)c1ccc(C#N)cc1)C(=O)NCCC (stereo not drawn),-4.4,-0.3,10.2,-2.2,.,
CCc1noc(C)c1C(=O)Nc1ccc(S(=O)(=O)N2CCC(C)CC2)cc1,-5.7,2.4,0.3,1.1,.,
CCN1CCN(c2nc(N)c([N+](=O)[O-])c(Nc3ccc(C)c(C)c3)n2)CC1,2.0,-0.6,81.0*,-0.2,-2.5,MPTP abs DR=i;MPTP counter DR=76.6*
